ChEMBL document CHEMBL4138188, “Eurycomalactone Inhibits Expression of Endothelial Adhesion Molecules at a Post-Transcriptional Level” (J Nat Prod, 2017)
Active and inactive are the calls of the source. No cut-off for these calls is given here.

How the values were obtained:
Homo sapiens [1] = species on record: Homo sapiens; experiment: Inhibition of NF-kappaB in HUVECtert assessed as reduction in cyclin D1 mRNA expression level at 2 uM measured up to 240 mins by qRT-PCR analysis
Summary of the method: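 HUVECtert incubated without TNFα with 2 μM agent, 1 μM cycloheximide or 0.1% DMSO for 0.5−4 h; cyclin D1 mRNA by qRT-PCR, 2−ΔΔCt analysis.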

Homo sapiens [2] = species on record: Homo sapiens; experiment: (§1) Inhibition of NF-kappaB in HUVECtert assessed as reduction in TNFalpha-induced ICAM-1 expression level pretreated for 30 mins followed by TNFalpha stimulation measured after 18 hrs by flow cytometry
Summary of the method: (§2)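 FITC-antibody surface staining, flow cytometry; expression relative to TNFα-stimulated control. Parthenolide 10 μM as positive control; means ± SD, n = 3, one-way ANOVA/Dunnett versus vehicle.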

[3] = as §1; design: species or system Homo sapiens; summary of the method: as §2
Homo sapiens [4] = species on record: Homo sapiens; experiment: Reduction in p53 level in HUVECtert at 2 uM after 8 hrs by Western blot analysis; assay type: functional
Homo sapiens [5] = species on record: Homo sapiens; experiment: Reduction in cyclin D1 level in HUVECtert at 2 uM by Western blot analysis; assay type: functional; conditions: TDE = time-dependent effect
Summary of the method: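 HUVECtert treated with 1 μM cycloheximide, 2 μM agent, vehicle, or left untreated for a time course; cyclin D1 or survivin by Western blot, actin loading control; means ± SD of three blots, one-way ANOVA/Dunnett versus untreated.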

[6] = Effect on basal E-selectin expression level in HUVECtert at 0.5 to 10 uM incubated for 30 mins by flow cytometry; assay type: ADME; conditions: human, 0.5 h
Summary of the method: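 Unstimulated HUVECtert treated with 0.5−10 μM test agent without TNFα; surface VCAM-1, ICAM-1 or E-selectin stained with FITC-labelled antibodies and read by flow cytometry.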

[7] = target: T1, Inhibitor of nuclear factor kappa-B kinase subunit alpha (Homo sapiens) (UniProt O15111); experiment: Inhibition of IKKalpha phosphorylation level in TNFalpha-stimulated HUVECtert at 2 uM pretreated for 30 mins followed by TNFalpha stimulation measured after 5 to 15 mins by Western blot analysis
T1 sequence (whole entry): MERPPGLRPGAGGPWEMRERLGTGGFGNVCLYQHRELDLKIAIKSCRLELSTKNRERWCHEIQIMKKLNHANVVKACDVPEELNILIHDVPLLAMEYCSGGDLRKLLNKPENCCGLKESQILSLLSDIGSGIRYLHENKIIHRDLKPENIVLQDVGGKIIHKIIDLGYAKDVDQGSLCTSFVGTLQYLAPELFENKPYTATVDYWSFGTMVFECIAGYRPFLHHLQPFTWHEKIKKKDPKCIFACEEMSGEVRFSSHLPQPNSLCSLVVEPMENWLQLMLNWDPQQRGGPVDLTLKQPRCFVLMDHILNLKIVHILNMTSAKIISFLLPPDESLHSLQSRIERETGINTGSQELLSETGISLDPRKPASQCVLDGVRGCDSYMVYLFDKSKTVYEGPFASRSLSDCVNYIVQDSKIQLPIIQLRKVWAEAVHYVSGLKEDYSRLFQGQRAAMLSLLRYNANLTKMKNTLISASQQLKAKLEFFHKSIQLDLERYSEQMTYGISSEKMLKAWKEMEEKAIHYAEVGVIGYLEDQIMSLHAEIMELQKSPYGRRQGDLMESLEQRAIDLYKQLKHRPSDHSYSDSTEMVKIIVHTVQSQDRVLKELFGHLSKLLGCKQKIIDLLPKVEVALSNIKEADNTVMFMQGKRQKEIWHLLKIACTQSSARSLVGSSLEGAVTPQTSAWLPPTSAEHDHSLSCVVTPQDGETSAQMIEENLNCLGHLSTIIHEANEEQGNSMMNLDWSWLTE
Summary of the method: (§3)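 HUVECtert on gelatin-coated dishes pretreated with 2 μM agent or 0.1% DMSO, then TNFα 10 ng/mL; p-IKKα/β, p-IκBα and total IκBα immunoblotted at 5 or 15 min post-stimulation, actin loading control; means ± SD, n = 3, one-way ANOVA/Dunnett.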

[8] = target: Transcription factor p65 (Homo sapiens) (UniProt Q04206); experiment: Inhibition of TNFalpha-stimulated NF-kappaB p65 nuclear translocation in HUVECtert nuclear extracts at 2 uM pretreated for 30 mins followed by TNFalpha stimulation measured after 1 hr by Western blot method
Sequence of Transcription factor p65 (Homo sapiens) (Q04206 whole entry): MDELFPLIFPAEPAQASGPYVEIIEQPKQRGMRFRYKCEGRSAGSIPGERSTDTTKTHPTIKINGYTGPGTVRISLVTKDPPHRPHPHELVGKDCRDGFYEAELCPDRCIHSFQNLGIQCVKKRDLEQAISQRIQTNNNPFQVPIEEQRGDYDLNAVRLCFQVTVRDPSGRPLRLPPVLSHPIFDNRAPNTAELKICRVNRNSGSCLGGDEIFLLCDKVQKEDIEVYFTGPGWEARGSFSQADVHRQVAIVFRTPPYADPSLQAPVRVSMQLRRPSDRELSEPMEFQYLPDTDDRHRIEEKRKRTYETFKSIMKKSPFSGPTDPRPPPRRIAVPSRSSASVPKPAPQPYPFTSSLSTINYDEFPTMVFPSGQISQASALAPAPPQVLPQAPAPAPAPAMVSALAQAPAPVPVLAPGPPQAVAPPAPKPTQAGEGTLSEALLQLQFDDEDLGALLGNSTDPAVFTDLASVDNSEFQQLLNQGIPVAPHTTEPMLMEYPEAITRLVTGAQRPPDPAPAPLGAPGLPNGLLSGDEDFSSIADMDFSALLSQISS
Summary of the method: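 Cells grown 48 h, pretreated 30 min with 2 μM or 0.1% DMSO, then TNFα 10 ng/mL for 1 h. Hypotonic NP40 lysis gave cytosol; nuclei extracted in 420 mM NaCl HEPES buffer pH 7.5. Nuclear p65 by Western blot, lamin loading control, tubulin/lamin verifying fractions; n = 3.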

Homo sapiens [9] = species on record: Homo sapiens; experiment: Cytotoxicity against TNFalpha-stimulated HUVECtert assessed as reduction in cell viability incubated for 30 mins followed by TNFalpha stimulation measured after 17.5 hrs by resazurin dye based fluorescence assay; assay type: functional
Summary of the method: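 HUVECtert (passage ≤15) seeded on gelatin-coated wells, grown 48 h, then exposed to test agent or 0.1% DMSO vehicle, with or without TNFα; digitonin 100 μg/mL as positive control. After 18 h, supernatant removed, cells washed, then 2 h with 10 μg/mL resazurin in PBS; metabolic conversion read relative to vehicle.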

[10] = target: Transcription factor p65 (Homo sapiens) (UniProt Q04206); experiment: Inhibition of NF-kappaB p65 binding to DNA consensus in TNFalpha-stimulated HUVECtert at 2 uM pretreated for 30 mins followed by TNFalpha stimulation measured after 1 hr […]
Homo sapiens [11] = species on record: Homo sapiens; experiment: Inhibition of NF-kappaB in HUVECtert assessed as reduction in TNFalpha-induced VCAM-1 mRNA expression level at 0.5 uM pretreated for 30 mins followed by TNFalpha stimulation measured after 4 hrs by qRT-PCR analysis
Homo sapiens [12] = species on record: Homo sapiens; experiment: Inhibition of de novo protein synthesis in HUVECtert at 2 to 5 uM after 30 mins by Click-iT OPP/Alexa fluor 488 picolyl azide reagent based confocal fluorescence microscopy; assay type: functional
Summary of the method: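 Cells on gelatin coverslips (24 h) exposed 30 min to agent (2 or 5 μM; cycloheximide 1, 3.5, 35 μM) or 0.1% DMSO, then 20 μM OPP for 30 min; formaldehyde fixation, Triton permeabilisation, Alexa 488 picolyl azide click reaction 30 min, nuclear counterstain; confocal imaging at 10×, constant gain and exposure.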

[13] = target: T2, NF-kappa-B inhibitor alpha (Homo sapiens) (UniProt P25963); experiment: Inhibition of IkappaBalpha phosphorylation level in TNFalpha-stimulated HUVECtert at 2 uM pretreated for 30 mins followed by TNFalpha stimulation measured after 5 to 15 mins by Western blot analysis; summary of the method: as §3
T2 sequence (whole entry): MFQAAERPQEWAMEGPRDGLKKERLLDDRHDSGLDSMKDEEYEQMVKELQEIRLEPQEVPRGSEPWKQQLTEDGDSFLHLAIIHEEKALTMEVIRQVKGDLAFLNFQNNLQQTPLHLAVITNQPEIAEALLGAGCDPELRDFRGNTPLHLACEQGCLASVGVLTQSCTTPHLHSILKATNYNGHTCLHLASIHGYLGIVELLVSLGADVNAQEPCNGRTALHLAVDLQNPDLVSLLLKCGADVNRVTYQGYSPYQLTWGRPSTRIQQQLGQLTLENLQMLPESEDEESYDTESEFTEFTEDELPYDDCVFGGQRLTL

Homo sapiens [14] = species on record: Homo sapiens; experiment: Inhibition of NF-kappaB in HUVECtert assessed as reduction in TNFalpha-induced E-selectin mRNA expression level at 0.5 to 5 uM pretreated for 30 mins followed by TNFalpha stimulation measured after 2 hrs by qRT-PCR analysis

In the case of `CC1=CC(=O)[C@@H](O)[C@@]2(C)[C@H]1CC(=O)[C@@]1(C)[C@H]3C(=O)O[C@H]([C@@H]3C)[C@H](O)[C@@H]12` [EURYCOMALACTONE], the inhibition (Homo sapiens [1]) is reported as “inactive”, the inhibition (Homo sapiens [2]) is reported as “Dose-dependent effect” and the IC50 [3] is reported as 580 nM. For the same compound, the Activity (Homo sapiens [4]) was “inactive”, the Activity (Homo sapiens [5]) was “Tde” and the Activity [6] was “Non-Toxic”. For the same compound, the inhibition [7] was “inactive”, the inhibition [8] was “inactive” and the Activity (Homo sapiens [9]) was “inactive”. The inhibition [10] was “inactive”, the inhibition (Homo sapiens [11]) was “inactive” and the inhibition (Homo sapiens [12]) was “Active”. For the same compound, the inhibition [13] was “inactive” and the inhibition (Homo sapiens [14]) was “inactive”.
